High-throughput results deposited in PubChem by Johns Hopkins Ion Channel Center.
KCNQ1 block = blocks the human KCNQ1 potassium channel. AID 2642. 1.3% of 310,000 active. CHO-K1 KCNQ1, FluxOR thallium flux fluorescence; stronger effect = higher value. B-score at 10 µM. P51787;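 active = compounds whose thallium flux B-score, printed positive for inhibition, exceeds three library SD while starting fluorescence stays within three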;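 also: channel opened by potassium depolarization with thallium stimulus after 20 min compound exposure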
Target sequence (P51787 whole entry, looked up): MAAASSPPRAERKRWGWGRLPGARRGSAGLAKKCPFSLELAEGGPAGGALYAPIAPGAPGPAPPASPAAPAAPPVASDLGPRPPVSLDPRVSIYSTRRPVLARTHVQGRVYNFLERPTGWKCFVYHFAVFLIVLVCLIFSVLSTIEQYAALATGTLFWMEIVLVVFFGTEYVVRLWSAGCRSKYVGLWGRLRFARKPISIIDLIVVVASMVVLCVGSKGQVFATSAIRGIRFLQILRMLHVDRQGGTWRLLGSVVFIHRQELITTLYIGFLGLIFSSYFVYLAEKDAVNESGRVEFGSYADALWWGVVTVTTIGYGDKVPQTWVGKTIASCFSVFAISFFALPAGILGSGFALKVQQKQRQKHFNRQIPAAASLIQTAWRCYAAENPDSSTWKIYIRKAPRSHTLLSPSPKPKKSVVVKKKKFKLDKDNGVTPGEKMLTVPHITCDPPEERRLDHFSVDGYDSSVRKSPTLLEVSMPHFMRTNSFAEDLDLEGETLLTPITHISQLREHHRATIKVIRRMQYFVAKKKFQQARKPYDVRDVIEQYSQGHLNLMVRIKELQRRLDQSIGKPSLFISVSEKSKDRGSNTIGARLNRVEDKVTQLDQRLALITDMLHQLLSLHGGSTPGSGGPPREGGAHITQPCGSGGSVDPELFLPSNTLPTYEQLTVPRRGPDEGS
KCNQ1 pot = potentiators or activators of human KCNQ1 potassium channel. AID 2648. B-score at 10 µM. CHO-K1 KCNQ1, thallium flux FluxOR fluorescence; stronger effect = higher value. 0.35% of 310,000 active;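 active = fluorescence ratio B-score, a plate-corrected score, at least three library SD, with initial intensity B-score within 5 SD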
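System: CHO-K1 cells stably expressing KCNQ1 / Medium: assay buffer for compound exposure, DMSO matched across wells / Reagent: thallium- and potassium-containing depolarizing buffer / Compound: one concentration, matched DMSO / Incubation: 20 min compound pretreatment at room temperature / Measured by: kinetic FluxOR fluorescence, 10 s baseline plus 110 s post-stimulus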
KCNK3 block = human KCNK3 channel inhibition, primary screen | 0.84% of 340,000 active | CHO-KCNK3 thallium flux, FluxOR fluorescence; stronger effect = lower value | B-score at 10 µM | O14649;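 active = B-score under library mean minus 4 SD, starting fluorescence ratio at most library mean plus 5 SD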;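 also: more negative B-score means stronger inhibition of thallium flux through KCNK3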
Kir21 block = Kir2.1 (mouse) channel inhibition. P35561. HEK293-Kir2.1, FluxOR thallium flux fluorescence; stronger effect = lower value. B-score at 10 µM. 0.85% of 310,000 active. AID 1672;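 active = fluorescence ratio B-score at or below minus 3 SD of library scores, with starting-brightness B-score within 2 SD, cut at about -4.2 in these data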;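 also: channel flux triggered by added potassium and thallium sulfate stimulus; B-score of peak minus minimum fluorescence over baseline after thallium stimulus; more negative B-score means stronger Kir2.1 block with less thallium influx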
KCNK9 inh-1 = inhibitors of human KCNK9 two-pore domain potassium channel; Q9NPC2; HEK293 KCNK9, FluxOR thallium flux fluorescence; stronger effect = lower value; B-score at 10 µM; 1.2% of 310,000 active;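 active = ratio B-score over 3 SD below the library mean, with starting fluorescence within 5 SD of its mean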;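 also: negative B-score means less thallium flux so channel inhibition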
hERG rescue = hERG (human) protection from proarrhythmic block; activation (rescue from dofetilide block), less the hit threshold, % at 10 µM; AID 1511; 0.51% of 310,000 active; Q12809; CHO-hERG, FluxOR thallium flux, dofetilide IC70 present;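 active = activation above the mean of controls blocked by dofetilide plus 5 SD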;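 also: thallium influx through hERG after potassium depolarization seen as dye fluorescence rise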
hERG ctr = blocks human hERG, in counter-screen for Kir2.1 inhibitors. shares compounds with Kir21 block. hERG-expressing cells, thallium flux. 20% of 320 active. inhibition, % at 10 µM;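 also: host cells are CHO cells stably expressing hERG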
KCNK9 inh-2 = selectivity of Kir2.1 inhibitors: effect on human KCNK9; inhibition, % at 10 µM; KCNK9-expressing cells, ion flux inhibition; shares compounds with Kir21 block; AID 2329; 5% of 320 active
Kir21 ephys inh = mouse Kir2.1 inward rectifier channel inhibition. 71% of 320 active. shares compounds with Kir21 block. inhibition, % at 25 µM. AID 463252. Kir2.1 cells, automated patch-clamp current inhibition
Numbers stand for hits; - = inactive; . = not tested or not shown. In the library only some 3.7% were active in any assay of this set; here they are far more common. Unless noted, no rule for the calls is given here.

SMILES	KCNQ1 block	KCNQ1 pot	KCNK3 block	Kir21 block	KCNK9 inh-1	hERG rescue	others
O=c1c2cc(Br)ccc2[nH]c(=S)n1-c1ccccc1	-	-	-	-	-	37
CC(NCc1ccc(Cl)cc1)C(O)c1ccccc1 (centres undefined)	-	-	-	-9	-	-
CN1CC(C(=O)c2ccc(Cl)cc2)C(c2ccc(Cl)cc2Cl)C1 (centres undefined)	-	-	-	-5	-	-
CC(NCc1ccc(Cl)cc1Cl)C(O)c1ccccc1 (centres undefined)	-	-	-	-10	-	-
COc1ccc(CCNCc2c(OC)ccc3ccccc23)cc1	-	-	-	-10.9	-	-
CCc1ccc(CNCCc2ccc(F)cc2)cc1	-	-	-	-	-	-
Oc1ccc(C(=C(Cl)Cl)c2ccc(O)cc2)cc1	6	-	.	-5.59	-	-
CC/C(=N\N1CCCCCC1)c1c(O)n(-c2ccc(C)cc2)c(=O)[nH]c1=O	-	-	-	-	-	-
O=C(O)c1ccc(-[n+]2c(-c3ccccc3)cc(-c3ccccc3)cc2-c2ccccc2)cc1	-	-	-	-	-	-
CCN(CC)CC(O)c1ccc(C2CCCC2)cc1 (centres undefined)	-	-	-	-	-	-
O=C(CF)NC(NC(=S)Nc1cccc([N+](=O)[O-])c1)C(Cl)(Cl)Cl (centres undefined)	6	-	-	-	-	-
CC(C)c1ccc(C2NCc3ccccc3-n3cccc32)cc1 (centres undefined)	-	-	-	-	-	-
CCCCCCCSc1cc(OC)c(CCN(C)C)cc1OC	-	-	-	-9.89	-	-
C/C(=N\NC(=O)c1ccccc1O)c1c(O)n(C2CCCCC2)c(=O)[nH]c1=O	6	-	-	-	-	-
CCN1CCN(Cc2ccc(C)cc2)CC1	-	-	-	-	-	-
CC1CN=C(NCc2ccccc2Cl)S1 (centres undefined)	-	-	-	-	-	-
CC(CCc1ccccc1)NC(C)C(O)c1ccc(O)cc1 (centres undefined)	-	-	-	-	-	-
CC1(C)CSC(=NCc2ccccc2)N1	-	7	-	-	-	-
Cc1cccc(CCNCc2cc3cccc(C)c3[nH]c2=O)c1	-	-	-	-6.9	-	-	hERG ctr=-;KCNK9 inh-2=-;Kir21 ephys inh=33%
COC(=O)NC(=S)Nc1ccccc1NC(=S)NC(=O)OC	.	.	-	.	.	.
CCOc1ccc(Cl)cc1CNCCc1ccc(F)cc1	-	-	-	-6.41	-	-	hERG ctr=-;KCNK9 inh-2=-;Kir21 ephys inh=57.1%
C/C=C(\C)C(=O)OC1C(C)=C2C(C1OC(=O)CCCCC)C(C)(OC(C)=O)CC(OC(=O)CCC)C1(O)C2OC(=O)C1(C)O (centres undefined)	-	14	.	-	-	-
CCOC(=O)N1CCN(C(C)C(=O)c2c[nH]c3ccccc23)CC1 (centres undefined)	-	-	-	-	-	-
CCOc1c(Cl)cc(CNC(C)C(O)c2ccccc2)cc1OC (centres undefined)	-	-	-	-	-	-
CCOc1ccc(Cl)cc1CNCCc1ccccc1F	-	-	-	-8.9	-	-	hERG ctr=-;KCNK9 inh-2=-;Kir21 ephys inh=52%
SMILES	KCNQ1 block	KCNQ1 pot	KCNK3 block	Kir21 block	KCNK9 inh-1	hERG rescue	others
Cc1ccc(S(=O)(=O)c2nc(-c3ccccc3Cl)oc2N(C)C2CCN(C)CC2)cc1	.	.	-	.	.	.
Fc1ccc(CCNCc2ccc(Cl)c(Cl)c2)cc1	-	-	-	-6.2	-	-
CCN1CCN(c2cc(N3CCCC3)c(F)cc2[N+](=O)[O-])CC1	-	-	-	-	-	-
COc1ccc(C(=O)C2CN(C)CC2c2ccc(Cl)cc2)cc1 (centres undefined)	-	-	-	-6.37	-	-	hERG ctr=51.0%;KCNK9 inh-2=-;Kir21 ephys inh=-
Fc1ccc(CCNCc2ccccc2Cl)cc1	-	-	-	-	-	-
N/C(=N/[N+](=O)[O-])N1CCN(C(=O)Oc2ccc([N+](=O)[O-])cc2)CC1	-	-	-	-	-	-
CCOc1cccc(C2NCc3ccccc3-n3cccc32)c1O (centres undefined)	-	-	-	-	-	-
CC1([N+](=O)[O-])COP(=O)(Nc2ccccc2F)OC1 (centres undefined)	.	.	-	.	.	.
COC(=O)C1=C(c2c(C)noc2C)C[C@@H]2CC[C@H]1N2C(=O)NC1CCCCC1	.	.	-	.	.	.
CC#CP(=O)(OCC)C(O)(c1ccccc1)C(F)(F)F (centres undefined)	-	-	-	-	-	-
CC(NS(=O)(=O)OCC(Cl)(Cl)Cl)c1ccccc1 (centres undefined)	-	-	-	-5.65	-	-
Clc1ccccc1C1NCc2ccccc2-n2cccc21 (centres undefined)	-	-	-	-5.2	-	-
COc1cc(CCN)ccc1O	.	.	-	.	.	.
Cc1cc(C)n(CCOC(=O)C2C(C=C(Cl)Cl)C2(C)C)n1 (centres undefined)	-	-	-	-9.84	-	-	hERG ctr=-;KCNK9 inh-2=-;Kir21 ephys inh=40.9%
CCCCCCOc1ccc(CN2CCN(C)CC2)cc1	-	-	-	-4.8	-	-
O=c1c(C=NCCN2CCNCC2)c(O)n(C2CCCCC2)c(=O)n1C1CCCCC1	-	11	-	-	-	-
c1ccc(CNCCc2c[nH]c3ccccc23)cc1	-	-	-	-	-	-
CC(C)N1OC2CC1c1nc3ccccc3n1C2 (centres undefined)	-	-	-	-	-	-
Cc1nc2ccccc2c(=O)n1-c1cc([N+](=O)[O-])cc([N+](=O)[O-])c1	-	-	-	-	-	4.7
COC(=O)C1=C(c2ccc(S(C)(=O)=O)cc2)C[C@@H]2CC[C@H]1N2C(=O)NC1CCCCC1	-	-	-	-	-	5.8
Oc1ccc(Cl)cc1	.	.	-	.	.	.
O=C(CSC1c2ccccc2-c2ccccc21)N/N=C/c1ccc(C(=O)O)cc1	-	-	-	-	-	-
CC(C)(O)/C=C/C(=O)C(C)(O)C1C(O)CC2(C)C3CC=C4C(C=C(O)C(=O)C4(C)C)C3(C)C(=O)CC12C (centres undefined)	.	.	-	.	.	.
COc1cccc(CCNCc2ccc(SC)cc2)c1	-	-	-	-7.53	-	-
O=c1[nH]c(=S)n(C2CC2)c(O)c1C=NCCN1CCOCC1	-	-	-	-	-	-
O=C(CSC1c2ccccc2-c2ccccc21)N/N=C/c1ccccc1O	9	-	-	-	-	-
